# Assay results from different studies.
# Lines come from different studies, so protocols differ.
SMILES,organism,assay,system,conditions,measurement,result
CN1CCN(c2cccc(-c3ccc4ncnc(Nc5ccc(Cl)c(Cl)c5)c4c3)c2)CC1,Trypanosoma brucei,"parasite growth, SYBR Green",,48 h,GI50,290 nM
O=c1[nH]c(CCl)nc2scc(-c3ccccc3)c12,Trypanosoma brucei,"parasite growth, ATP luminescence",,48 h,EC50,1400 nM
FC(F)(F)c1cc(Nc2ncnc3ccc(-c4cccc(N5CCOCC5)c4)cc23)ccc1Cl,Trypanosoma brucei,"parasite growth, SYBR Green",,48 h,GI50,50 nM
C/C(=N\C(=N)/N=C(\C)c1c(O)c2ccccc2oc1=O)c1c(O)c2ccccc2oc1=O,Penicillium verrucosum,"microbial growth, broth dilution",,48 h,MIC,125 µg/mL
CN1CCN(c2cccc(-c3ccc4ncnc(Nc5ncco5)c4c3)c2)CC1,Trypanosoma brucei,"parasite growth, SYBR Green",,48 h,GI50,1700 nM
CC[C@H]1OC(=O)[C@H](C)[C@@H](O[C@H]2C[C@@](C)(OC)[C@@H](O)[C@H](C)O2)[C@H](C)[C@@H](O[C@@H]2O[C@H](C)C[C@H](N(C)C)[C@H]2O)[C@](C)(O)C[C@@H](C)/C(=N\OCOCCOC)[C@H](C)[C@@H](O)[C@]1(C)O,Enterococcus faecium,microbial growth,,clinical isolate,MIC90,> 128 µg/mL
CC(=O)N1CCN(c2ccc(OCC3COC(Cn4ccnc4)(c4ccc(Cl)cc4Cl)O3)cc2)CC1 (stereo not drawn),Penicillium verrucosum,"microbial growth, broth dilution",,48 h,MIC,3.9 µg/mL
CC1(C)S[C@@H]2[C@H](NC(=O)[C@H](N)c3ccccc3)C(=O)N2[C@H]1C(=O)O,Enterococcus faecium,"microbial growth, broth dilution",ATCC19434,12 h,MIC,0.5 µg/mL
Cc1c2c(nn1C)CSCc1cc(n(C)n1)CSc1cc(c3ccccc3c1)OCCCc1c(C(=O)O)n(C)c3c-2c(Cl)ccc13,Enterococcus faecium,"microbial growth, broth dilution",,clinical isolate,MIC90,25 µM
CC(=O)N1CCN(c2ccc(OCC3COC(Cn4ccnc4)(c4ccc(Cl)cc4Cl)O3)cc2)CC1 (stereo not drawn),Candida albicans,"microbial growth, broth dilution",56452,48 h,MIC,2 µM
O=[N+]([O-])c1ccc(Nc2ncnc3ccc(-c4cccc(N5CCOCC5)c4)cc23)cc1C(F)(F)F,Trypanosoma brucei,"parasite growth, SYBR Green",,48 h,GI50,8.4 nM
C[C@@H]1[C@H](O)[C@@H](C)/C=C/C=C/C=C/C=C/C=C/C=C/C=C/[C@H](O[C@@H]2O[C@H](C)[C@@H](O)[C@H](N)[C@@H]2O)C[C@@H]2O[C@](O)(C[C@@H](O)C[C@@H](O)[C@H](O)CC[C@@H](O)C[C@@H](O)CC(=O)O[C@H]1C)C[C@H](O)[C@H]2C(=O)O,Candida albicans,"microbial growth, broth dilution",CGMCC2,48 h,MIC,< 0.25 µM
O=c1[nH]c(CCl)nc2scc(-c3ccc(F)cc3)c12,Trypanosoma brucei,"parasite growth, ATP luminescence",,24 h,EC50,1300 nM
CCOC(=O)c1cnc2c([N+](=O)[O-])cc(C(F)(F)F)cc2c1NC1CC1,Trypanosoma brucei,"parasite growth, resazurin",,72 h,EC50,> 10000 nM
OC(Cn1cncn1)(Cn1cncn1)c1ccc(F)cc1F,Candida albicans,"microbial growth, broth dilution",58288,48 h,MIC,8 µM
CCOC(=O)c1cnc2c([N+](=O)[O-])cc(C(F)(F)F)cc2c1NCCCN1CCOCC1,Trypanosoma brucei,"parasite growth, resazurin",,72 h,EC50,> 10000 nM
C/C(=N\c1nc(N)nc(/N=C(\C)c2c(O)c3ccccc3oc2=O)n1)c1c(O)c2ccccc2oc1=O,Penicillium verrucosum,"microbial growth, broth dilution",,48 h,MIC,7.81 µg/mL
c1cc(-c2ccc3ncnc(Nc4ncco4)c3c2)nc(N2C[C@H]3C[C@@H]2CO3)n1,Trypanosoma brucei,"parasite growth, SYBR Green",,48 h,GI50,4700 nM
C=C[C@]1(C)C[C@@H](OC(=O)CS[C@@H]2C[C@H]3CC[C@@H](C2)N3C)[C@]2(C)[C@H](C)CC[C@]3(CCC(=O)[C@H]32)[C@@H](C)[C@@H]1O,Enterococcus faecium,microbial growth,,clinical isolate,MIC90,128 µg/mL
O=c1[nH]c(CCl)nc2scc(-c3cccc(F)c3)c12,Trypanosoma brucei,"parasite growth, ATP luminescence",,24 h,EC50,1300 nM
c1cc(-c2ccc3ncnc(Nc4ncco4)c3c2)nc(N2CCOCC2)c1,Trypanosoma brucei,"parasite growth, SYBR Green",GAMBIENSE,,GI50,2400 nM
C/C(=N\C1CCCCC1/N=C(\C)c1c(O)c2ccccc2oc1=O)c1c(O)c2ccccc2oc1=O (stereo not drawn),Penicillium verrucosum,"microbial growth, broth dilution",,48 h,MIC,62.5 µg/mL
c1coc(Nc2ncnc3ccc(-c4cncc(N5CCOCC5)n4)cc23)n1,Trypanosoma brucei,"parasite growth, SYBR Green",,48 h,GI50,25000 nM
C/C(=N\C(=O)/N=C(\C)c1c(O)c2ccccc2oc1=O)c1c(O)c2ccccc2oc1=O,Penicillium verrucosum,"microbial growth, broth dilution",,48 h,MIC,62.5 µg/mL
CC1(C)S[C@@H]2[C@H](NC(=O)[C@H](N)c3ccccc3)C(=O)N2[C@H]1C(=O)O,Enterococcus faecium,microbial growth,,clinical isolate,MIC90,> 128 µg/mL
CN1CCC(Nc2ncnc3ccc(-c4cccc(N5CCOCC5)c4)cc23)CC1,Trypanosoma brucei,"parasite growth, SYBR Green",,48 h,GI50,4700 nM
O=c1[nH]c(CCl)nc2scc(-c3ccccc3F)c12,Trypanosoma brucei,"parasite growth, ATP luminescence",,48 h,EC50,800 nM
